Activity calls are given as the source filed them. No cut-off for these calls is given here.
How the values were obtained:
[1] = test system: SK-BR-3; experiment: Antiproliferative activity against human SKBR3 cells after 72 hrs by MTS/PMS assay; assay type: functional, cell-based; settings: SK-BR-3, 72 h
Procedure, shortened: (§1)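 Cells grown at 37 °C in humidified 5% CO2, seeded at 2000/well and left to attach overnight. Compound added at varying concentrations in DMSO (1% final) for 72 h. Viable cells read by MTS/PMS, normalized to 1% DMSO wells as 100% proliferation. IC50 taken from separate experiments run in triplicate.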

[2] = test system: MCF7; experiment: Antiproliferative activity against human MCF7 cells after 72 hrs by MTS/PMS assay; assay type: functional, cell-based; settings: MCF7, 72 h; procedure, shortened: as §1
[3] = target: Heat shock protein HSP 90-beta (Homo sapiens) (UniProt P08238); experiment: Inhibition of HSP90 in human MCF7 cells assessed as induction of HSP90 client protein cRaf degradation after 24 hrs by Western blot analysis; assay type: cell-based
Sequence of Heat shock protein HSP 90-beta (Homo sapiens) (P08238 whole entry): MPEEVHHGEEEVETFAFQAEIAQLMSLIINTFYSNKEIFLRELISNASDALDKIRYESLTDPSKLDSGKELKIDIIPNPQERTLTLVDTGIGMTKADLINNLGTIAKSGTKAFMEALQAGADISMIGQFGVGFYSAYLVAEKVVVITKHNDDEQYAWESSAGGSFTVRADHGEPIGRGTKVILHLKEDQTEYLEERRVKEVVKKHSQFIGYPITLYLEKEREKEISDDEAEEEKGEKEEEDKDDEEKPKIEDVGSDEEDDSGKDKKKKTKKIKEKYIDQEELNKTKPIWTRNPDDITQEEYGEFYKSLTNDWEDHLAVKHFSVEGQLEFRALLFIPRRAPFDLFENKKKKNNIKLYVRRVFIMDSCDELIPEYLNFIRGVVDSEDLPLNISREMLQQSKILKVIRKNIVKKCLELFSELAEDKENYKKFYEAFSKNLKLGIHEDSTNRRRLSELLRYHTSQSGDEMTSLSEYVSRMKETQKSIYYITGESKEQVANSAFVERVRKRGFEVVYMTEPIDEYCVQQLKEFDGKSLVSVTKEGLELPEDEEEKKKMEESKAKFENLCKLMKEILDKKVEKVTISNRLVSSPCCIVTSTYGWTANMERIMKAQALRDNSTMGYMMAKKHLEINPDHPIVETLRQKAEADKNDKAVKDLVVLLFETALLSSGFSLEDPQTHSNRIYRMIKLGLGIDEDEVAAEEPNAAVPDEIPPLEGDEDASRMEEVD
Procedure, shortened: (§2)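 MCF-7 cells exposed 24 h to various concentrations in DMSO (1% final) or vehicle. Cells lysed in RIPA with 1 mM PMSF, 2 mM orthovanadate and protease inhibitors, 1 h on ice, then clarified at 14000g for 10 min at 4 °C; protein by BCA. 20 μg protein run under reducing conditions, blotted to nitrocellulose, probed with specific antibodies plus HRP secondary, read by chemiluminescence; β-actin also probed.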

[4] = target: Heat shock protein HSP 90-beta (Homo sapiens) (UniProt P08238); experiment: Inhibition of HSP90 in human MCF7 cells assessed as induction of HSP90 client protein Her2 degradation after 24 hrs by Western blot analysis; assay type: cell-based; procedure, shortened: as §2
[5] = test system: MCF7; experiment: Inhibition of heat shock response-induced increase in HSP90 protein level in human MCF7 cells at 1 to 100 uM after 24 hrs by Western blot analysis; assay type: functional, cell-based
[6] = test system: SK-BR-3; experiment: Ratio of IC50 for human SK-BR-3 cells to IC50 for human MCF7 cells; assay type: functional

| SMILES | IC50 [1] [µM] | IC50 [2] [µM] | Activity [3] | Activity [4] | inhibition [5] | Ratio IC50 [6] |
| --- | --- | --- | --- | --- | --- | --- |
| CO[C@@H]1[C@@H](O)[C@@H](O)[C@H](Oc2ccc3c(=O)c(NC(C)=O)coc3c2)OC1(C)C | > 100 | > 100 | – | – | – | – |
| CC(=O)Nc1coc2cc(OC(C)=O)cc(O)c2c1=O | > 100 | 93.7 | – | – | – | – |
| CC(=O)Nc1cc(=O)c2cc(O)ccc2o1 | > 100 | > 100 | – | – | – | – |
| COc1cccc(-c2cc(C(=O)Nc3coc4cc(O[C@@H]5OC(C)(C)[C@H](OC)[C@@H](O)[C@H]5O)ccc4c3=O)ccc2OC)c1 | 29 | 25.2 | Dose-dependent effect | Dose-dependent effect | Active | – |
| CC(C)=CCc1c(O)cc2occ(-c3ccc4c(c3)OCO4)c(=O)c2c1O [DERRUBONE] | – | 11.9 | – | – | – | – |
| CO[C@@H]1[C@@H](O)[C@@H](O)[C@H](Oc2ccc3c(=O)c(-c4ccc5c(c4)OCO5)coc3c2)OC1(C)C | 18 | 9.2 | – | – | – | – |
| COc1cccc(-c2cc(C(=O)Nc3coc4c(C)c(O)ccc4c3=O)ccc2OC)c1 | 44.1 | 4.9 | – | – | – | 1.9 |
| CC(=O)Nc1coc2cc(O)cc(O)c2c1=O | > 100 | > 100 | – | – | – | – |
| COc1cccc(-c2cc(C(=O)Nc3coc4c(C)c(O[C@@H]5OC(C)(C)[C@H](OC)[C@@H](O)[C@H]5O)ccc4c3=O)ccc2OC)c1 | 46 | 51.6 | – | – | – | – |
| O=c1c(-c2ccc3c(c2)OCO3)coc2cc(O)ccc12 [PSEUDOBAPTOGENIN] | > 100 | > 100 | – | – | – | – |
| CO[C@@H]1[C@@H](O)[C@@H](O)[C@H](Oc2ccc3c(=O)c(-c4ccc5c(c4)OCO5)coc3c2C)OC1(C)C | 21.4 | 18.4 | – | – | – | – |
| O=c1c(-c2ccc3c(c2)OCO3)coc2cc(O)cc(O)c12 | > 100 | 70 | – | – | – | – |
| COc1cccc(-c2cc(C(=O)Nc3coc4c(C)c(OC(C)=O)ccc4c3=O)ccc2OC)c1 | 17 | 4.8 | – | – | – | – |
| COc1cccc(-c2cc(C(=O)Nc3coc4cc(OC(C)=O)ccc4c3=O)ccc2OC)c1 | 18.4 | 9.5 | – | – | – | – |
| CO[C@@H]1[C@@H](O)[C@@H](O)[C@H](Oc2ccc3c(=O)c(NC(C)=O)coc3c2C)OC1(C)C | > 100 | > 100 | – | – | – | – |
| COc1cccc(-c2cc(C(=O)Nc3cc(=O)c4cc(O[C@@H]5OC(C)(C)[C@H](OC)[C@@H](O)[C@H]5O)ccc4o3)ccc2OC)c1 | 33.8 | 14.7 | – | – | – | – |
| COc1cccc(-c2cc(C(=O)Nc3coc4cc(O[C@@H]5OC(C)(C)[C@H](OC)[C@@H](O)[C@H]5O)cc(O)c4c3=O)ccc2OC)c1 | 19.4 | 23.6 | – | – | – | – |
| CO[C@@H]1[C@@H](O)[C@@H](O)[C@H](Oc2ccc3oc(NC(C)=O)cc(=O)c3c2)OC1(C)C | > 100 | > 100 | – | – | – | – |
| CC(=O)Oc1ccc2c(=O)c(-c3ccc4c(c3)OCO4)coc2c1C | > 100 | > 100 | – | – | – | – |
| CC(=O)Nc1coc2cc(O)ccc2c1=O | > 100 | > 100 | – | – | – | – |

Continued, in another order:

| IC50 [1] [µM] | IC50 [2] [µM] | Activity [3] | Activity [4] | SMILES | inhibition [5] | Ratio IC50 [6] |
| --- | --- | --- | --- | --- | --- | --- |
| 36.5 | 13.1 | – | – | CC(C)=CCc1cc2c(=O)c(-c3ccc4c(c3)OCO4)coc2cc1O | – | – |
| > 100 | > 100 | – | – | CC(=O)Nc1coc2c(C)c(O)ccc2c1=O | – | – |
| > 100 | > 100 | – | – | CC(=O)Nc1coc2cc(OC(C)=O)ccc2c1=O | – | – |
| > 100 | > 100 | – | – | CO[C@@H]1[C@@H](O)[C@@H](O)[C@H](Oc2cc(O)c3c(=O)c(NC(C)=O)coc3c2)OC1(C)C | – | – |
| 21.3 | 9.7 | – | – | COc1cccc(-c2cc(C(=O)Nc3coc4cc(O)cc(O)c4c3=O)ccc2OC)c1 | – | 1.9 |
| 19.6 | 10.5 | – | – | COc1cccc(-c2cc(C(=O)Nc3cc(=O)c4cc(O)ccc4o3)ccc2OC)c1 | – | – |
| 37.1 | 8.6 | – | – | COc1cccc(-c2cc(C(=O)Nc3coc4cc(O)ccc4c3=O)ccc2OC)c1 | – | 1.9 |
| > 100 | > 100 | – | – | CC(=O)Oc1ccc2c(=O)c(-c3ccc4c(c3)OCO4)coc2c1 | – | – |
| 3.3 | 5.1 | – | – | COc1cccc(-c2cc(C(=O)Nc3coc4cc(OC(C)=O)cc(O)c4c3=O)ccc2OC)c1 | – | – |
| > 100 | > 100 | – | – | CC(=O)Oc1cc(O)c2c(=O)c(-c3ccc4c(c3)OCO4)coc2c1 | – | – |
| > 100 | > 100 | – | – | CC(=O)Nc1cc(=O)c2cc(OC(C)=O)ccc2o1 | – | – |
| > 100 | > 100 | – | – | CO[C@@H]1[C@@H](O)[C@@H](O)[C@H](Oc2cc(O)c3c(=O)c(-c4ccc5c(c4)OCO5)coc3c2)OC1(C)C | – | – |
| 2 | – | – | – | CO[C@@H]1[C@@H](O)[C@@H](O)[C@H](Oc2ccc3cc(NC(=O)CCCCC(=O)Nc4cc5ccc(O[C@@H]6OC(C)(C)[C@H](OC)[C@@H](O)[C@H]6O)cc5oc4=O)c(=O)oc3c2)OC1(C)C | – | – |
| > 100 | > 100 | – | – | Cc1c(O)ccc2c(=O)c(-c3ccc4c(c3)OCO4)coc12 | – | – |
| > 100 | > 100 | – | – | COc1cccc(-c2cc(C(=O)Nc3cc(=O)c4cc(OC(C)=O)ccc4o3)ccc2OC)c1 | – | – |
| > 100 | > 100 | – | – | CC(=O)Nc1coc2c(C)c(OC(C)=O)ccc2c1=O | – | – |
| > 100 | 49.2 | – | – | CC(C)=CCc1cc2c(=O)c(-c3ccc4c(c3)OCO4)coc2c(C)c1O | – | – |

From ChEMBL document CHEMBL1157681 (Bioorg Med Chem, 2010)
